Assay outcomes from PubChem.
OX1R antag-1 = blocks the human orexin 1 receptor. O43613. CHO/OX1R cells, Fluo-8 calcium fluorescence, orexin A. inhibition, % at 5 µM. 330,000 compounds, 0.43% hits. AID 434989;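 active = inhibition above its plate's threshold, mean inhibition of all tested compounds on the plate plus 3 SD, cut at about 37% in these data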
Target sequence (O43613 whole entry, looked up): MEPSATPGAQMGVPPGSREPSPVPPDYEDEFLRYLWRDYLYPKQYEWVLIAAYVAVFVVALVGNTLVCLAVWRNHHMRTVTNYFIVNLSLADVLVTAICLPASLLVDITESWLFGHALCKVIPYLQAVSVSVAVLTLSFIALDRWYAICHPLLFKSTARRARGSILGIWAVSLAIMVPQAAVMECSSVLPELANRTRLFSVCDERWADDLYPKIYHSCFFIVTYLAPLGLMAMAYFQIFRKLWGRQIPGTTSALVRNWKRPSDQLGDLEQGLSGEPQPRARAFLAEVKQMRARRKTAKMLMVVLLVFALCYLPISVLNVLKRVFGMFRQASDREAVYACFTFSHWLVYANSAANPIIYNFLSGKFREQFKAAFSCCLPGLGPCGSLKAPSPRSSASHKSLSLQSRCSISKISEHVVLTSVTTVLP
CHO parental Ca = signal in parental CHO cells, OX1R antagonist counter-screen; AID 463079; 330,000 compounds, 0.63% hits; parental CHO-K1, ATP-induced calcium, Fluo-8 fluorescence; inhibition, % at 5.6 µM;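 active = inhibition above that plate's mean sample inhibition plus 3 SD, cut at about 26% in these data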
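material = parental CHO cells | also added = ATP as calcium-mobilizing challenge | dosing = single point at 5.6 µM | detection = intracellular calcium via Fluo-8 no-wash fluorescent dye | read-out = % inhibition | benchmarks = low control ATP plus DMSO, high control DMSO only | repeats = one well per compound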
TAAR1 antagonist = human TAAR1 antagonism | Q96RJ0 | AID 624466 | inhibition, % at 3 µM | CHO RD-HGA16 TAAR1, Fluo-8 calcium fluorescence, antagonist | 360,000 compounds, 1.5% hits;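 active = inhibition above a per-plate cutoff, the mean inhibition of test compounds on that plate plus 3 SD, cut at about 49% in these data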
Target sequence (Q96RJ0 whole entry, looked up): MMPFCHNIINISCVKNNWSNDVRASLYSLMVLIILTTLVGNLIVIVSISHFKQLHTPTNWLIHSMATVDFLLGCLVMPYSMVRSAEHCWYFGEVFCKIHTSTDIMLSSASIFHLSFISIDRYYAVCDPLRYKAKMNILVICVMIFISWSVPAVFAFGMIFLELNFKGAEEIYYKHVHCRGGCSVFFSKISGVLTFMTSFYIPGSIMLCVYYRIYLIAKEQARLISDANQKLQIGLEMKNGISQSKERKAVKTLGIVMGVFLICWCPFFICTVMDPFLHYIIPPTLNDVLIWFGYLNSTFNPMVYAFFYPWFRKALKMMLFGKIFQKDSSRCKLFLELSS
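Test system – hTAAR1-expressing CHO RD-HGA16 cells, Gα16-coupled · Also added – β-PEA at EC80 concentration, post-compound challenge · Compound – 3 µM, single point · Incubation – dye loading 75 min at 37 °C, then 30 min room temperature · Measured by – Fluo-8 intracellular calcium dye fluorescence, real-time kinetic reads · Benchmarks – vehicle and agonist controls · Replicates – singlicate, one well per test compound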
TAAR1 agonist = human TAAR1 agonism | CHO RD-HGA16 TAAR1, Fluo-8 calcium fluorescence; vehicle wells 0%, saturating PEA agonist 100% | 360,000 compounds, 0.99% hits | AID 624467 | activation, % at 3 µM | Q96RJ0;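 active = activation above the mean activation of all test compounds in the run plus 3 SD, cut at about 38% in these data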
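System: CHO RD-HGA16 cells carrying human TAAR1 plus Gα16; Incubation: 17-24 h seeding, 75 min 37 °C dye, 30 min RT; Measured by: Fluo-8 fluorescence, 5 s baseline then 140 s kinetic read; Control set: DMSO and PEA EC100; Replication: single well for each compound.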
OX1R antag-2 = OX1R (human) antagonism; O43613; OX1R-expressing cells, FRET antagonist read-out; inhibition, % at 6.6 µM; 330,000 compounds, 1.8% hits; AID 485270; in the data active = inhibition mostly above about 38%, no sharp cut-off; inactive = mostly below about 40%
GalR3 antag = human GalR3 antagonism. 360,000 compounds, 0.44% hits. inhibition, % at 3 µM. HEK293 GalR3-CNG cAMP membrane potential fluorescence; galR3 body fused to GalR1 C-terminus. AID 651719. O60755;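 active = inhibition above the screen-wide average plus 3 SD, cut at about 13% in these data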;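 note: forskolin and galanin both at EC90 stimulate the cells; cAMP rise reported by CNG channel membrane potential dye signal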
Each line names hits and unclear results; the compound was inactive in the other large screens. Compounds with a hit are over-represented: about 4.3% of the library has one in this group of screens.

COc1ccccc1OCC(=O)Nc1ccccc1C(=O)NCc1cccnc1	none
CCOC(=O)c1ccc(NC(=O)C2(c3ccc(Cl)cc3)CCCC2)cc1	none
COc1ncnc2c1NC1=C(S2)C(=NCCC(=O)O)CC(C)(C)C1	OX1R antag-2 71
CCCNC(=O)COC(=O)c1ccccc1OCC(=O)Nc1ccc(Br)cc1	none
COc1ccc(/C=N/NC(=O)c2nn(-c3ccc(Cl)cc3)c(=O)c3c(N)scc23)cc1	OX1R antag-2 52
CC(CC(=O)Nc1nnc(C(C)(C)C)s1)c1ccccc1 (stereo not drawn)	none
Cc1ccc(S(C)(=O)=O)cc1C(=O)OCC(=O)N(Cc1ccccc1)Cc1ccccc1	TAAR1 antagonist 54
CC1=CN2C(=N)/C(=C\c3cn(CCCOc4ccccc4)c4ccccc34)C(=O)N=C2S1	none
Cc1cc(NC(=O)c2csc([C@@H]3O[C@H](CO)[C@H](O)[C@H](O)[C@H]3O)n2)n(C)n1	none (no result: OX1R antag-1, CHO parental Ca, OX1R antag-2)
O=C(Nc1ccccn1)c1ccc([N+](=O)[O-])cc1Cl	OX1R antag-2 56
COc1cccc(CN(C)C(=O)CN2C(=O)NC(c3ccccc3)(c3ccccc3)C2=O)c1	none
Cc1ccc(C(=O)COC(=O)c2cccc([N+](=O)[O-])c2)s1	none
COC(=O)c1ccc(OCC(=O)NC2CCCCCC2)cc1	none
N#Cc1ccsc1NC(=O)c1ccc(Cl)c([N+](=O)[O-])c1	CHO parental Ca 45.8, OX1R antag-2 88.3
O=C(NCCc1cccs1)C1CC(c2cccc([N+](=O)[O-])c2)=NO1 (stereo not drawn)	TAAR1 antagonist 48.7
CCn1cc(C(=O)N2CCN(c3ccc([N+](=O)[O-])cc3)CC2)c(=O)c2ccc(C)nc21	OX1R antag-2 45
O=C(O)C(CCc1ccccc1)N1C(=O)c2ccccc2C1=O (stereo not drawn)	none (no result: OX1R antag-1, CHO parental Ca, OX1R antag-2)
CCCCCc1cc(=O)oc2c(C(CCN3CCCC(C)C3)c3ccc(OC)cc3)c(OC)cc(OC)c12 (stereo not drawn)	TAAR1 agonist 40
C#CCn1cc(/C=N/Nc2nc3ccccc3[nH]2)c2ccccc21	none
N#C/C(=C\c1ccc(Sc2nc3ccccc3[nH]2)o1)c1ccccc1	OX1R antag-1 56, OX1R antag-2 74
CCOc1ccc(S(=O)(=O)N2CCN(C(=O)CCC(=O)N3CCOCC3)CC2)cc1	none
CCCC(=O)Nc1ccc(C(=O)Nc2cc(C(F)(F)F)ccc2Cl)cc1	CHO parental Ca 69, TAAR1 agonist 42
O=C(N/N=C/c1cccnc1)c1ccc([N+](=O)[O-])cc1Cl	OX1R antag-2 35
O=C(COc1ccc(S(=O)(=O)N2CCOCC2)cc1)Nc1cccc([N+](=O)[O-])c1	none
Cc1ccc(NC(=O)c2c(C(F)(F)F)nn(C)c2SCc2cccc(C(F)(F)F)c2)cc1C	CHO parental Ca 67
NS(=O)(=O)c1ccc(NC(=S)Nc2ccc(S(=O)(=O)Nc3nccs3)cc2)cc1	none (no result: OX1R antag-1, CHO parental Ca, OX1R antag-2)
CC(=O)C1=C(O)C(=O)N(c2ccc(Br)cn2)C1c1cccc([N+](=O)[O-])c1 (stereo not drawn)	none
Clc1ccc2nc(C3CCN(Cc4ccccc4)CC3)[nH]c2c1	none
COc1ccc(NC(=O)C(C)N2c3cccc4cccc(c34)S2(=O)=O)cc1 (stereo not drawn)	none
COc1ccc(Cc2nnc(NC(=O)c3ccc(OC)c(OC)c3)s2)cc1OC	none
CC1Sc2ccc(S(=O)(=O)N3CCC(C(=O)Nc4cccc(Cl)c4)CC3)cc2NC1=O (stereo not drawn)	CHO parental Ca 58, TAAR1 antagonist 49
Oc1ccc2ccccc2c1N=Nc1ccccc1F	none
C=CCOc1cccn2c(N(C=O)Cc3ccccc3)c(CC)nc12	none (no result: OX1R antag-1, CHO parental Ca, OX1R antag-2)
O=S(=O)(NCCS(=O)(=O)N1CCN(c2ccc(F)cc2)CC1)c1ccccc1	none (no result: OX1R antag-1, CHO parental Ca, OX1R antag-2)
O=C(Cn1c(=O)n(CCc2c[nH]c3ccccc23)c(=O)c2cccnc21)Nc1ccccc1F	TAAR1 antagonist 52
COc1ccc(/C=C/c2n[nH]c(=O)c(C#N)c2C)cc1	OX1R antag-2 43
CCOc1cccc(NC(=O)c2ccc(S(=O)(=O)N(C)C)cc2)c1	none
Cc1ccccc1C(=O)NNC(=S)NC(=O)COc1ccccc1	none
COCCn1c(SCC(=O)N2CCCc3ccccc32)nc2c(c1=O)SC(C)C2 (stereo not drawn)	none (no result: GalR3 antag)
CCOC(=O)COc1cc([N+](=O)[O-])cc2cccnc12	OX1R antag-2 42.0
CCCn1c(=O)c(C(=O)Nc2ncccc2C)c(O)c2ccccc21	TAAR1 agonist 40
CN(C)CCNC(=O)c1ccc(CS(=O)(=O)c2c(Cl)cccc2Cl)o1	none
Cc1ccc2nc(N3C(=O)C(O)=C(C(=O)c4cc5ccccc5o4)C3c3cccs3)sc2c1 (stereo not drawn)	none (no result: TAAR1 antagonist, TAAR1 agonist, GalR3 antag)
O=[N+]([O-])c1cc(C(F)(F)F)cc([N+](=O)[O-])c1N1CCN(S(=O)(=O)c2ccccc2)CC1	none
COc1ccc(/C=C2\CCc3c2nc2ccccc2c3C(=O)O)cc1OC	OX1R antag-2 75
O=[N+]([O-])c1ccc(O)c(/C=N/n2cnc3ccccc32)c1	OX1R antag-2 47.9
COc1ccc(-c2csc(NC(=O)c3c(OC)cccc3OC)n2)cc1	OX1R antag-2 68
CCO/C(C)=N/n1c2nc3ccccc3nc2c2c(=O)n(CC(C)C)c(C)nc21	OX1R antag-2 73
Cc1ccc(C)c(S(=O)(=O)Nc2ccccc2C(=O)Nc2cc(C)on2)c1	OX1R antag-2 36
CCOC(=O)c1c(C)[nH]c(C)c1S(=O)(=O)NCc1cc(C)ccc1C	none
O=S(=O)(CCc1nc2ccccc2o1)c1ccc2ccccc2c1	OX1R antag-2 45
O=C(CSc1nc2ccc([N+](=O)[O-])cc2s1)NC1CCS(=O)(=O)C1 (stereo not drawn)	none
CC(NS(=O)(=O)c1ccc(F)cc1)C(=O)Nc1ccc2c(c1)OCCO2 (stereo not drawn)	none
CCCOC(=O)c1ccc(OCC(O)CN2C(=O)NC(C)(C)C2=O)cc1 (stereo not drawn)	CHO parental Ca 99.2
O=C(Nc1cccc(-c2csc(-c3ccccc3)n2)c1)c1cccs1	OX1R antag-2 67.2
Cc1ccc(OCC(O)CNCc2ccccc2)cc1C (stereo not drawn)	none
C=CCC[C@@H](Cc1ccc(F)cc1)C(=O)OC[C@@H]1CCCN1C(=O)[C@@H](CC=C)CC(=O)N(CCO)Cc1ccccc1	TAAR1 antagonist 57.4
C=CC[C@@H](Cc1ccc(F)cc1)C(=O)OC[C@H]1CCCN1C(=O)[C@H](CC=C)CC(=O)N[C@H](CO)Cc1ccccc1	TAAR1 antagonist 50.0
COc1ccc2c(c1OC)C(=O)N1C(C(=O)O)Cc3c([nH]c4ccccc34)C21 (stereo not drawn)	OX1R antag-2 75.3
